Laboratory results published in the EternaBench riboswitch data.

Tested on: MS2 coat protein
Experiment: apparent Kd, MS2 coat protein; higher = weaker binding; RNA-MaP array; FMN 200 µM where present
In short: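 Designs were transcribed by stalled E. coli RNA polymerase on Illumina sequencing-chip clusters. They were titrated with SNAP-549-labelled MS2 coat protein from 0.7 or 1.5 nM, doubling to 3 µM, in 100 mM Tris-HCl pH 7.5, 80 mM KCl, 4 mM MgCl2, BSA, DTT, yeast tRNA and Tween-20, without and then with constant ligand. The apparent Kd is the median of filtered per-cluster fits after normalisation of green signal to red-channel RNA signal and control-cluster median Fmax.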

[1] = designed as: ON switch for flavin mononucleotide, no ligand
[2] = ligand present: flavin mononucleotide, designed as: ON switch for flavin mononucleotide
[3] = designed as: OFF switch for flavin mononucleotide, no ligand
[4] = ligand present: flavin mononucleotide, designed as: OFF switch for flavin mononucleotide

GGGUACAUCGGAGGAUAUCAUGUAAAUACAUGAGGAUCACCCAUGUCGAUGGAUACAUCGGAGAUUGAGAAGGCCGAUGUACCG
apparent Kd [1]: 0.013 µM | apparent Kd [2]: 0.00534 µM

GGGUACAUCGGAGGAUAUCAUGUAAAUACAUGAGGAUCACCCAUGUCGAUGUAGACAUCGGAGAUUGAGAAGGCCGAUGUACCG
apparent Kd [1]: 1.4 µM | apparent Kd [2]: 0.052 µM

GGGUACAUCGGAGGAUAUCAUGUACAUACAUGAGGAUCACCCAUGUCGAUGGAGACAUCGGAGAUUGAGAAGGCCGAUGUACCG
apparent Kd [1]: 0.23 µM | apparent Kd [2]: 0.00927 µM

GGGUACAUCGGAGGAUAUCGUGUAAAUACAUGAGGAUCACCCAUGUCGAUGGAGACAUCGGAGAUUGAGAAGGCCGAUGUACCG
apparent Kd [1]: 0.123 µM | apparent Kd [2]: 0.00812 µM

GGGUAGUGAGGAUAUCGUUGUUAGGAGGAGUAGGUAGGAGGCGAGAAGGCACAUGAGGAUCACCCAUGUAUGAG
apparent Kd [3]: 0.0292 µM | apparent Kd [4]: 0.0304 µM

GGGUCAACAUGAGGAUCACCCAUGUAGGAUAUCGCUAUUGUAAUCAUGAAACAUGAUUACAAUAGCGAGAAGGACAUAUGCUUU
apparent Kd [3]: 0.0123 µM | apparent Kd [4]: 0.0254 µM

GGGUCAUAUGUUAGGAUAUUGGAGGCAAGUGCCGUUAAGAAGGAACAUGAGGAUCACCCAUGUCUAACUGACUU
apparent Kd [3]: 0.0345 µM | apparent Kd [4]: 0.066 µM

GGGUGACAUGAGGAUCACCCAUGUCAGGAUAUGAUACUAUGUACUUCGGUACAUAGUAUCAGAAGGGACAUAAA
apparent Kd [3]: 0.104 µM | apparent Kd [4]: 0.0271 µM

GGUACCAUCACAGGAUAUGCUUUUCUUUGGGAAGCAGAAGGGUGUAACAUGAGGAUCACCCAUGUGGUACCAGGGCGUGAGCCC
apparent Kd [1]: 0.17 µM | apparent Kd [2]: 0.0148 µM

GGUACCUUCACAGGAUAUGCUAUCCUUUGGGUAGCAGAAGGGUGAUACAUGAGGAUCACCCAUGUGGUGCCAGGGCGUGAGCCC
apparent Kd [1]: 1.09 µM | apparent Kd [2]: 0.305 µM

GGUACCUUCACAGGAUAUGCUAUGCUUUGCGUAGCAGAAGGGUGAUACAUGAGGAUCACCCAUGUGGUGCCAGGGCGUGAGCCC
apparent Kd [1]: 0.283 µM | apparent Kd [2]: 0.278 µM

GGUACGUCCACAGGAUAUGCGAAACAAGAAACCGCAGAAGGGUGAGGCGUCAGGACCCUGGACAUGAGGAUCACCCAUGUGCGU
apparent Kd [1]: 0.113 µM | apparent Kd [2]: 0.0154 µM

GGUACUCAAAGAGUACAAGGUCGAACAUGAGGAUCACCCAUGUAGGAUAUGCUAAGCAAGAAGUAGCAGAAGGACAUGUGCAGC
apparent Kd [3]: 0.0177 µM | apparent Kd [4]: 0.0595 µM

GGUACUCAAAGAGUACGGAGUCGAACAUGAGGAUCACCCAUGUAGGAUAUGCUAAGCUUGAAGUUGCAGAAGGACAUGUGCAGC
apparent Kd [3]: 0.0107 µM | apparent Kd [4]: 0.0111 µM

GGUACUCAAAGAGUACUUGGUCGAACAUGAGGAUCACCCAUGUAGGAUAUGCGAAGCAAGAAGUAGCAGAAGGACAUGUGCAGC
apparent Kd [3]: 0.0148 µM | apparent Kd [4]: 0.0437 µM

GGUAGAAACAUUAACAUGAGGAUCACCCAUGUCAAAAGAAAUGAGGAUAUCGUAUACAAUGUAUAUGAGAAGGCAUGGUCUACC
apparent Kd [1]: 0.00778 µM | apparent Kd [2]: 0.00577 µM

GGUAGAAACAUUAACAUGAGGAUCACCCAUGUCAAAAGAAAUGAGGAUAUCGUAUUCAAUGUAUAUGAGAAGGCAUGGUCUGCC
apparent Kd [1]: 0.0157 µM | apparent Kd [2]: 0.0107 µM

GGUAUCUCCAGUGAGGAUAUGCGGCGUAGAACAUGAGGAUCACCCAUGUCCUUCGAAUGGGUUACGCAGAAGGCACUACGGUACC
apparent Kd [1]: 0.0366 µM | apparent Kd [2]: 0.0166 µM

GGUCACGUAGGAUAUACCUGGGCCUCUGAAUUCGGCAAUUUACAUGAGGAUCACCCAUGUAGAAGGACGAUGGC
apparent Kd [3]: 0.12 µM | apparent Kd [4]: 0.0976 µM

GGUCCAAUAUGAGGAUAUAGCAUCGUAUAGAUGCUAGAAGGCGUGUCGGUAGACAUGAGGAUCACCCAUGUAUUACAAUGGACC
apparent Kd [1]: 0.114 µM | apparent Kd [2]: 0.032 µM

GGUCCACAUGAGGAUCACCCAUGUCAGGAUAUAUACGGCACAAUAAUAAGUGCCGCCCAUAGAAGGGACGCUGG
apparent Kd [3]: 0.0157 µM | apparent Kd [4]: 0.0261 µM

GGUCCAUUAUGAGGAUAUGGCACCUUAUUGGUGCCAGAAGGCAUGUCUAUAGACAUGAGGAUCACCCAUGUAAUAAAUUGGACC
apparent Kd [1]: 0.494 µM | apparent Kd [2]: 0.0505 µM

GGUCGAAAGUAAGGAUAUGCCUAGGAAACCUAGGCAGAAGGUACAUGAGGAUCACCCAUGUUAACGCAAAGCGAAUAAACGACC
apparent Kd [3]: 0.0186 µM | apparent Kd [4]: 0.0274 µM

GGUCGUCACAUUAACAUGAGGAUCACCCAUGUCUCUUGACAUGAGGAUAUGGAUCCUAAUUGGAUCCAGAAGGCAUGGACGACC
apparent Kd [1]: 1.03 µM | apparent Kd [2]: 0.0965 µM

GGUCUGAUAUGAGGAUAUGCUCAGGAAUACUGAGCAGAAGGCAUGUGAAUACAUGAGGAUCACCCAUGUGAUCAAUACAGACCA
apparent Kd [1]: 0.14 µM | apparent Kd [2]: 0.026 µM

GGUGCAUAUGAGAAGGCGAUCAUGAAACAUGAUCGAGGAUAUCAUGUAAACAUGAGGAUCACCCAUGUAUGGGAAAAGUGCAUC
apparent Kd [1]: 0.0854 µM | apparent Kd [2]: 0.0107 µM

GGUGCCAUGUAGAAGGCAGAUCUGAUUCAGAUCUGAGGAUAUACAUGAGGAUCACCCAUGUAAAGGCACCGCACGAGAGUGCAA
apparent Kd [3]: 0.00651 µM | apparent Kd [4]: 0.00881 µM

GGUGCGUAUGUGAGGAUAUGCUGGUCCUUGGAUCAGCAGAAGGCACAUGAGGAUCACCCAUGUGGUGUCGUACC
apparent Kd [3]: 0.357 µM | apparent Kd [4]: 0.0235 µM

GGUGCGUAUGUGAGGAUAUGCUGGUCCUUGGCUCGGCAGAAGGCACAUGAGGAUCACCCAUGUGGUGUCGUACA
apparent Kd [3]: 0.112 µM | apparent Kd [4]: 0.0509 µM

GGUGCGUAUGUGAGGAUAUGCUGGUCCUUGGCUCGGCAGAAGGCACAUGAGGAUCACCCAUGUGGUGUCGUACU
apparent Kd [3]: 0.13 µM | apparent Kd [4]: 0.046 µM

GGUGCGUUUGUGAGGAUAUGCUGGUCCUUGGAUCCGCAGAAGGCACAUGAGGAUCACCCAUGUGGUGUCGUACC
apparent Kd [3]: 0.289 µM | apparent Kd [4]: 0.0403 µM

GGUGCGUUUGUGAGGAUAUGCUGGUCCUUGGUUCAGCAGAAGGCACAUGAGGAUCACCCAUGUGGUGUCGUACC
apparent Kd [3]: 0.24 µM | apparent Kd [4]: 0.028 µM

GGUGGACAUGAGGAUCACCCAUGUGAGGAUAUCGGCCGGCUAGUGGCGGCUGGCUUCACGAGAAGGCGCAUAGU
apparent Kd [3]: 0.0858 µM | apparent Kd [4]: 0.107 µM

GGUGGACAUGAGGAUCACCCAUGUGAGGAUAUCGGCUAUCUUCUCGCUGUCGGUUGCUCGAGAAGGCACAUUGU
apparent Kd [3]: 0.0706 µM | apparent Kd [4]: 0.0867 µM

GGUGGCGUGAUAACGCUAGAUAUAACAUGAGGAUCACCCAUGUAGGAUAUCCCGCCGAGAGGGCGGGAGAAGGACAACCAAUGG
apparent Kd [3]: 0.0409 µM | apparent Kd [4]: 0.034 µM

GGUGGCUUCACAGGAUAUCCCGAGCCAAACAUGAGGAUCACCCAUGUGCUGGUAUUAAAAUUUGCGGAGAAGGGUGGUUCACGU
apparent Kd [1]: 0.154 µM | apparent Kd [2]: 0.0741 µM

GGUGUAGGAGGAUAUACAUGAGGAUCACCCAUGUGGCCACGUUGUAAGAUGACAUUAUGUAGAAGGCUUAGUGG
apparent Kd [3]: 0.0904 µM | apparent Kd [4]: 0.0898 µM

GGUGUCAUCGAGAAGGCCUCAACAUGAGGAUCACCCAUGUUGUAAUAUGGGAGGAUAUCGAUGAUACAGCUACGUUUCGUAGCA
apparent Kd [1]: 0.0185 µM | apparent Kd [2]: 0.0061 µM

GGUUACAUCGGAGGAUAUCAUGUAAAUACAUGAGGAUCACCCAUGUCGAUGGAGACAUCGGAGAUUGAGAAGGCCGAUGUACCG
apparent Kd [1]: 0.17 µM | apparent Kd [2]: 0.00797 µM

GGUUAUUGCAAGGAUAUGCUUUUUUUUUAUAUUGCAGAAGGUGCAACAUGAGGAUCACCCAUGUUGGAGGGUUU
apparent Kd [3]: 0.0245 µM | apparent Kd [4]: 0.0429 µM

GGUUGUCAUCGUCGUCCUUUCGUUACAUGAGGAUCACCCAUGUAGGAUAUGCUGCAUUCGAUGUGGCAGAAGGGCAUGUGUGUU
apparent Kd [3]: 0.0181 µM | apparent Kd [4]: 0.0316 µM

GUAAAACAUGAGGAUCACCCAUGUCAACAAAGUCGAGGAUAUGGGCAAAUAAAAUAAGAACCAGAAGGCGAAUAAG
apparent Kd [1]: 0.161 µM | apparent Kd [2]: 0.0426 µM

GUAAACCUAGGAUAUACAUGAGGAUCACCCAUGUAAAGUUUCGUAAAAAGAUAAUCGAGUAGAAGGAGGUAGAU
apparent Kd [3]: 0.0215 µM | apparent Kd [4]: 0.0234 µM

GUAAAGUGAGGAUAUGGUAAAGUAAUUAUUUAGUAAGUAAUCCAGAAGGCACAUGAGGAUCACCCAUGUAAAUG
apparent Kd [3]: 0.0313 µM | apparent Kd [4]: 0.0368 µM

GUAAAUCAUGUAGGAUAUGCAUGGCGAAGCUACGCAGAAGGACAUGAGGAUCACCCAUGUUAUAGCUACCAAGUUAGGUGGCAA
apparent Kd [3]: 0.11 µM | apparent Kd [4]: 0.26 µM

GUAACUCAUGUAGGAUAUGCAUGGCGAAGCUACGCAGAAGGACAUGAGGAUCACCCAUGUUCUAGCGUCUGGAUACAGAUGCAA
apparent Kd [3]: 0.0857 µM | apparent Kd [4]: 0.327 µM

GUAACUUAUGUGAGGAUAUAUUAUGUCUUGGUGUAGUAGAAGGCACAUGAGGAUCACCCAUGUCCAAUUGGUCU
apparent Kd [3]: 0.229 µM | apparent Kd [4]: 0.457 µM

GUACAGAGGGAGAAGGGCUAGGAGGUCCAGCUUAUGUGUGUUGCAACAUGAGGAUCACCCAUGUAGCAGGAUAUCCCUCGUACA
apparent Kd [3]: 0.0402 µM | apparent Kd [4]: 0.257 µM

GUACAUACAAAGUUACAUGAGGAUCACCCAUGUUUAUUGGGAAGAAGGGUAACAUUAUUAGAUAUAUAGGAUAUUUCACAAUUG
apparent Kd [1]: 0.718 µM | apparent Kd [2]: 0.387 µM

GUACUGACAGGAUAUACAUGAGGAUCACCCAUGUCCUUGUGCUGACAAAAGUCAGCACGUAGAAGGGUCUGUAC
apparent Kd [3]: 0.0229 µM | apparent Kd [4]: 0.207 µM

GUAGAACAUGAGGAUCACCCAUGUGAAGACGCAUGAGGAUAUAUACGUAAAUAGCAUACGAUAGAAGGCAUGAUAA
apparent Kd [1]: 0.0518 µM | apparent Kd [2]: 0.0268 µM

GUAGAGUAAGGAUAUGCAGAAUAGGAUAGAAUGGAUAGAAUGCAGAAGGUACAUGAGGAUCACCCAUGUAAUGU
apparent Kd [3]: 0.0198 µM | apparent Kd [4]: 0.0216 µM

GUAGAGUCAGGAUAUACAAGAUCGAAAGAUCGAAGAUCCAUACAUGAGGAUCACCCAUGUAGAAGGGACUCUAC
apparent Kd [3]: 0.0171 µM | apparent Kd [4]: 0.0358 µM

GUAGAGUCAGGAUAUACGAGAUCGAAAGAUCUGUGAUCCAUACAUGAGGAUCACCCAUGUAGAAGGGACUCUAC
apparent Kd [3]: 0.0337 µM | apparent Kd [4]: 0.364 µM

GUAGCAAUCGGAGGAUAUUCAUACCGGAAACGGACAUGAGGAUCACCCAUGUGGCGAAAGCCUUGGGAGAAGGCCGAUUGCUAC
apparent Kd [1]: 0.614 µM | apparent Kd [2]: 0.0213 µM
